Measured values published in ChEMBL document CHEMBL3259701, “Siderophore receptor-mediated uptake of lactivicin analogues in gram-negative bacteria” (J Med Chem, 2014).
Converted amounts (≈) assume the structure as drawn.

Key:
Pseudomonas aeruginosa [1] = experiment: Antibacterial activity against Pseudomonas aeruginosa PAO1 harboring siderophore receptor fpvA mutant in medium containing aztreonam and low-Fe by CLSI broth microdilution method; format: functional
Acinetobacter baumannii = experiment: Antibacterial activity against Acinetobacter baumannii AB-3167 by CLSI broth microdilution method; format: functional
Escherichia coli [2] = experiment: Antibacterial activity against Escherichia coli DH5alpha expressing beta-lactamase TEM-1 by CLSI broth microdilution method; format: functional; details: DH5[alpha]
Pseudomonas aeruginosa [3] = experiment: Antibacterial activity against Pseudomonas aeruginosa PAO1 harboring siderophore receptor piuA, pfeA and pirA mutant in medium containing low-Fe by CLSI broth microdilution method; format: functional
Summary of the method: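 MIC by CLSI broth microdilution in a modified Mueller Hinton broth depleted of iron to mimic the low-iron in vivo environment. Tested against PAO1 and isogenic strains lacking one or more siderophore receptors.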

Pseudomonas aeruginosa [4] = experiment: Antibacterial activity against Pseudomonas aeruginosa PAO1 in Mueller-Hinton broth medium by CLSI broth microdilution method; format: functional
Summary of the method: (§1)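 MIC by CLSI broth microdilution in standard Mueller Hinton broth. Tested against wild-type P. aeruginosa PAO1 and an isogenic panel lacking one or more siderophore receptors.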

Pseudomonas aeruginosa [5] = experiment: Antibacterial activity against Pseudomonas aeruginosa PAO1 harboring siderophore receptor piuA, pfeA and pirA mutant in medium containing aztreonam and low-Fe by CLSI broth microdilution method; format: functional
Escherichia coli [6] = experiment: Antibacterial activity against Escherichia coli DH5alpha expressing beta-lactamase SHV-5 by CLSI broth microdilution method; format: functional; details: DH5[alpha]
Pseudomonas aeruginosa [7] = experiment: Antibacterial activity against Pseudomonas aeruginosa PAO1 harboring siderophore receptor piuA and fpvA double mutant in Mueller-Hinton broth medium by CLSI broth microdilution method; format: functional; summary of the method: as §1
Pseudomonas aeruginosa [8] = experiment: Antibacterial activity against Pseudomonas aeruginosa PAO1 harboring siderophore receptor piuA and pfeA double mutant in medium containing aztreonam and low-Fe by CLSI broth microdilution method; format: functional
Pseudomonas aeruginosa [9] = experiment: Antibacterial activity against Pseudomonas aeruginosa PAO1 harboring siderophore receptor fptA mutant in Mueller-Hinton broth medium by CLSI broth microdilution method; format: functional; summary of the method: as §1
Pseudomonas aeruginosa [10] = experiment: Ratio of MIC for Pseudomonas aeruginosa PAO1 harboring siderophore receptor fpvA mutant to MIC for wild type Pseudomonas aeruginosa PAO1 in medium containing low-Fe by CLSI broth microdilution method; format: functional
Summary of the method: (§2)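 Ratio of strain MIC to PAO1 MIC. Both MICs were obtained by CLSI broth microdilution in iron-depleted modified Mueller Hinton broth. A shift greater than 4× versus the parent was read as the deleted receptor(s) taking part in uptake.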

Pseudomonas aeruginosa [11] = experiment: Ratio of MIC for Pseudomonas aeruginosa PAO1 harboring siderophore receptor piuA mutant in MHB medium to MIC for Pseudomonas aeruginosa PAO1 harboring siderophore receptor piuA mutant in medium containing low-Fe by CLSI broth microdilution method; format: functional
[12] = Displacement of fluorescent Bocillin FL from Pseudomonas aeruginosa PBP3
Pseudomonas aeruginosa [13] = experiment: Ratio of MIC for Pseudomonas aeruginosa PAO1 harboring siderophore receptor piuA and pfeA double mutant in MHB medium to MIC for Pseudomonas aeruginosa PAO1 harboring siderophore receptor piuA and pfeA double mutant in medium containing low-Fe by CLSI broth microdilution method; format: functional
Pseudomonas aeruginosa [14] = experiment: Antibacterial activity against Pseudomonas aeruginosa PAO1 harboring siderophore receptor pfeA mutant in Mueller-Hinton broth medium by CLSI broth microdilution method; format: functional; summary of the method: as §1
Pseudomonas aeruginosa [15] = experiment: Ratio of MIC for Pseudomonas aeruginosa PAO1 harboring siderophore receptor fptA mutant in MHB medium to MIC for Pseudomonas aeruginosa PAO1 harboring siderophore receptor fptA mutant in medium containing low-Fe by CLSI broth microdilution method; format: functional
Pseudomonas aeruginosa [16] = experiment: Antibacterial activity against Pseudomonas aeruginosa PAO1 harboring siderophore receptor piuA mutant in Mueller-Hinton broth medium by CLSI broth microdilution method; format: functional; summary of the method: as §1
Pseudomonas aeruginosa [17] = experiment: Antibacterial activity against Pseudomonas aeruginosa PAO1 harboring siderophore receptor piuA and pirA double mutant in medium containing aztreonam and low-Fe by CLSI broth microdilution method; format: functional
Pseudomonas aeruginosa [18] = experiment: Ratio of MIC for Pseudomonas aeruginosa PAO1 harboring siderophore receptor piuA and pirA double mutant to MIC for wild type Pseudomonas aeruginosa PAO1 in medium containing aztreonam and low-Fe by CLSI broth microdilution method; format: functional
Pseudomonas aeruginosa [19] = experiment: Antibacterial activity against Pseudomonas aeruginosa PAO1 by CLSI broth microdilution method; format: functional
Pseudomonas aeruginosa [20] = experiment: Ratio of MIC for Pseudomonas aeruginosa PAO1 harboring siderophore receptor pirA and pfeA double mutant to MIC for wild type Pseudomonas aeruginosa PAO1 in medium containing low-Fe by CLSI broth microdilution method; format: functional; summary of the method: as §2
[21] = Displacement of fluorescent Bocillin FL from Pseudomonas aeruginosa PBP2
Pseudomonas aeruginosa [22] = experiment: Ratio of MIC for Pseudomonas aeruginosa PAO1 harboring siderophore receptor piuA, pfeA and pirA mutant to MIC for wild type Pseudomonas aeruginosa PAO1 in medium containing aztreonam and low-Fe by CLSI broth microdilution method; format: functional
Pseudomonas aeruginosa [23] = experiment: Ratio of MIC for Pseudomonas aeruginosa PAO1 harboring siderophore receptor piuA and fpvA double mutant to MIC for wild type Pseudomonas aeruginosa PAO1 in medium containing aztreonam and low-Fe by CLSI broth microdilution method; format: functional
[24] = Displacement of fluorescent Bocillin FL from Pseudomonas aeruginosa PBP1b
Pseudomonas aeruginosa [25] = experiment: Ratio of MIC for Pseudomonas aeruginosa PAO1 harboring siderophore receptor piuA mutant to MIC for wild type Pseudomonas aeruginosa PAO1 in medium containing aztreonam and low-Fe by CLSI broth microdilution method; format: functional
Pseudomonas aeruginosa [26] = experiment: Ratio of MIC for Pseudomonas aeruginosa PAO1 harboring siderophore receptor piuA and pirA double mutant to MIC for wild type Pseudomonas aeruginosa PAO1 in medium containing low-Fe by CLSI broth microdilution method; format: functional
Summary of the method: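 CLSI broth microdilution MICs in a modified Mueller-Hinton broth depleted of iron to mimic low in vivo iron. Tested against wild-type PAO1 and isogenic siderophore receptor knockout strains. Reported as the knockout-strain MIC divided by the PAO1 MIC in the same iron-depleted medium.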

## CC(C)(O/N=C(\C(=O)N[C@H]1CON(C2(C(=O)O)C[C@H](N3C(=O)c4cc(O)c(O)cc4C3=O)C(=O)O2)C1=O)c1csc(N)n1)C(=O)O (some centres not stated)
Pseudomonas aeruginosa [1]
  MIC: 2 µg/mL (≈ 3.02 µM)
Acinetobacter baumannii
  MIC: 0.06 µg/mL (≈ 0.0906 µM)
Escherichia coli [2]
  MIC: 0.06 µg/mL (≈ 0.0906 µM)
Pseudomonas aeruginosa [3]
  MIC: 0.25 µg/mL (≈ 0.377 µM)
Pseudomonas aeruginosa [4]
  MIC: 0.5 µg/mL (≈ 0.755 µM)
Pseudomonas aeruginosa [5]
  MIC: 4 µg/mL (≈ 6.04 µM)
Escherichia coli [6]
  MIC: 0.03 µg/mL (≈ 0.0453 µM)
Pseudomonas aeruginosa [7]
  MIC: 16 µg/mL (≈ 24.1 µM)
Pseudomonas aeruginosa [8]
  MIC: 4 µg/mL (≈ 6.04 µM)
Pseudomonas aeruginosa [9]
  MIC: 4 µg/mL (≈ 6.04 µM)
Pseudomonas aeruginosa [10]
  Ratio: 1
Pseudomonas aeruginosa [11]
  Ratio: 64
[12]
  IC50: 46 nM
Pseudomonas aeruginosa [13]
  Ratio: 64
Pseudomonas aeruginosa [14]
  MIC: 0.5 µg/mL (≈ 0.755 µM)
Pseudomonas aeruginosa [15]
  Ratio: 64
Pseudomonas aeruginosa [16]
  MIC: 8 µg/mL (≈ 12.1 µM)
Pseudomonas aeruginosa [17]
  MIC: 4 µg/mL (≈ 6.04 µM)
Pseudomonas aeruginosa [18]
  Ratio: 1
Pseudomonas aeruginosa [19]
  MIC: 0.5 µg/mL (≈ 0.755 µM)
Pseudomonas aeruginosa [20]
  Ratio: 1
[21]
  IC50: 3700 nM
Pseudomonas aeruginosa [22]
  Ratio: 1
Pseudomonas aeruginosa [23]
  Ratio: 1
[24]
  IC50: 270 nM
Pseudomonas aeruginosa [25]
  Ratio: 1
Pseudomonas aeruginosa [26]
  Ratio: >=8
